Source: ChEMBL document CHEMBL1156262, “Substituted benzothiophene or benzofuran derivatives as a novel class of bone morphogenetic protein-2 up-regulators: synthesis, structure-activity relationships, and preventive bone loss efficacies in senescence accelerated mice (SAMP6) and ovariectomized rats” (J Med Chem, 2010)
Calls of active or inactive are those of the source. No cut-off for these calls is given here.

Legend:
[1] = tested on: Rattus norvegicus; assay: Prevention of bone loss in ovariectomized rat assessed as increase in number, thickness, area and connectivity of trabecula at 15 mg/kg/day, po after 3 months by histomorphometry Leica Qwin image analysis; type: functional, organism-based
Procedure, shortened: (§1)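 Female rats (205–235 g) randomized by body weight, n = 7 per group: sham, ovariectomized with vehicle, ovariectomized with raloxifene 5 mg/kg/day, and ovariectomized with compound at 7.5, 15 or 30 mg/kg/day. All dosing oral for 3 months. Undecalcified proximal tibia sections analysed by histomorphometry, with comparisons against the sham and ovariectomized groups.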

[2] = tested on: Mus musculus; assay: Induction of bone mineral density in SAMP6 mouse assessed as spine BMD at 30 mg/kg/day, po measured after 3 months; type: functional
Procedure, shortened: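 SAMP6 mice, 5 months old, n = 5 per group, given compound in 0.5% methylcellulose by gavage daily. Dual-energy X-ray absorptiometry under pentobarbital anaesthesia (50 mg/kg ip), animals prone, at 0, 4, 8 and 12 weeks of treatment. Regions of interest were whole body, spine and left hind leg.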

[3] = tested on: Mus musculus; assay: Induction of bone formation in SAMP6 mouse right femora assessed as trabecular resorption surface percentage at 30 mg/kg/day, po measured after 3 months by bone histomorphometry; type: functional, Trabecula
Procedure, shortened: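 SAMP6 mice, 5 months old, n = 5 per group (3 male, 2 female), randomized by initial BMD. Given compound in 0.5% methylcellulose by gavage daily for 3 months. Proximal third of the right femur fixed in 4% paraformaldehyde, cut as undecalcified sections, and scored by image analysis for histomorphometry.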

[4] = tested on: Mus musculus; assay: Induction of BMP2 expression in SAMP6 mouse cartilage cells at 30 mg/kg/day, po after 3 months by immunohistochemical analysis; type: functional, organism-based
Procedure, shortened: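 SAMP6 mice, 5 months old, male and female, n = 5 per group (3 male, 2 female). Dosed by gavage with compound suspended in 0.5% methylcellulose daily for 3 months; the vehicle group received methylcellulose only. Proximal third of the left femur fixed in 4% neutral paraformaldehyde for 24 h, decalcified in 10% EDTA at 4 °C for 4 weeks, then frozen-sectioned at 5 μm. Stained with rabbit polyclonal anti-BMP-2 and an alkaline phosphatase secondary. BMP-2-positive area was taken as a percentage of bone tissue area, averaged over five fields below the epiphyseal plate.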

[5] = tested on: Rattus norvegicus; assay: Prevention of bone loss in po dosed ovariectomized rat assessed as increase in number, thickness, area and connectivity of trabecula after 3 months by histomorphometry Leica Qwin image analysis; type: functional, organism-based; procedure, shortened: as §1
[6] = tested on: Rattus norvegicus; assay: Induction of bone formation in ovariectomized rat assessed as increase in trabecular bone volume percentage at 15 mg/kg/day, po after 3 months; type: functional, organism-based; details: Trabecula; procedure, shortened: as §1
[7] = tested on: Rattus norvegicus; assay: Induction of bone formation in ovariectomized rat assessed as increase in trabecular bone volume percentage at 30 mg/kg/day, po after 3 months; type: functional, organism-based; details: Trabecula; procedure, shortened: as §1
[8] = tested on: Rattus norvegicus; assay: Induction of bone formation in ovariectomized rat assessed as decrease in trabecular resorption surface percentage at 15 mg/kg/day, po after 3 months; type: functional, organism-based; details: Trabecula; procedure, shortened: as §1
[9] = tested on: Rattus norvegicus; assay: Induction of bone formation in ovariectomized rat assessed as decrease in trabecular resorption surface percentage at 30 mg/kg/day, po after 3 months; type: functional, organism-based; details: Trabecula; procedure, shortened: as §1
[10] = tested on: Mus musculus; assay: Toxicity in SAMP6 mouse assessed as pathological changes in liver at 30 mg/kg/day, po after 3 months by histomorphology; type: organism-based; parameters: route oral; details: in vivo
Procedure, shortened: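 SAMP6 mice, n = 5 per group, dosed orally at 30 mg/kg/day in 0.5% methylcellulose for 3 months. Heart, liver, spleen, lung and kidney harvested, weighed and examined histologically. Organ/body weight indexes, body weight, and 24 h water and food intake (g/g body weight) compared with vehicle controls.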

[11] = tested on: Rattus norvegicus; assay: Toxicity in rat assessed as pathological changes in heart at 150 mg/kg/day, po after 3 months by histomorphology; type: organism-based; parameters: route oral; details: in vivo
Procedure, shortened: (§2)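 Rats, n = 7, given oral doses of 150 mg/kg/day for 3 months. Heart, liver, spleen, lung and kidney examined histologically for pathological change.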

[12] = tested on: Rattus norvegicus; assay: Toxicity in rat assessed as pathological changes in lung at 150 mg/kg/day, po after 3 months by histomorphology; type: organism-based; parameters: route oral; details: in vivo; procedure, shortened: as §2
[13] = Toxicity in ip dosed Kunming mouse assessed as mortality treated for 3 days measured after 17 days; type: organism-based; details: in vivo

CC(=O)c1cc2ccccc2s1
Activity [1]: Active | Activity [2]: 0.086 g/cm2 | Activity [3]: 7.09% | Activity [4]: inactive | Activity [5]: Dose-dependent effect | Activity [6]: Active | Activity [7]: Active | Activity [8]: Active | Activity [9]: Active | Activity [10]: Non-toxic | Activity [11]: Non-toxic | Activity [12]: Non-toxic | LD50 at 408 h [13]: > 1580 mg/kg
